≈ marks a conversion by molar mass, not a printed value.
What was measured:
[1] = test system: Meloidogyne incognita; assay: Nematicidal activity against Meloidogyne incognita (root-knot nematode) juveniles J2 assessed as paralysis after 1 hr; format: functional, organism-based
In short: (§1)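 M. incognita (Italian population reared on tomato cv. Roma VF) J2 hatched from egg masses in distilled water at 25 ± 2 °C. Methanol stocks diluted with Tween 20 in water (final methanol ≤1% v/v). Working solution at double strength mixed 1:1 with a suspension of 25 J2 per well. Held covered, dark, 20 °C. Paralysis scored by inverted microscope. Corrected by Schneider-Orelli against water control. EC50 from log-logistic regression. Six replicates; four experiments.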

[2] = test system: Meloidogyne incognita; assay: Nematicidal activity against Meloidogyne incognita (root-knot nematode) juveniles J2 assessed as paralysis after 1 day; format: functional, organism-based; conditions: 24 h; in short: as §1
[3] = test system: Meloidogyne incognita; assay: Toxicity against Meloidogyne incognita (root-knot nematode) juveniles J2 at 100 mg/L after 24 hr; format: functional
In short: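 J2 were immersed in 100 mg/L test solution in multiwell plates containing 25 J2 per well. Plates were held in the dark at 20 °C. Paralysis or death was scored by microscope after 24 h and corrected against the water control.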

Compound | EC50 [1] | EC50 [2] | mortality at 100 µg/mL [3]
O=C1Nc2ccccc2C1=O [ISATIN] | > 250 µg/mL | > 250 µg/mL | –
CN=C=S [METHYLISOTHIOCYANATE] | > 10 µg/mL | 7.86 µg/mL (≈ 107 µM) | –
Cn1cccc1C=O | > 1000 µg/mL | > 1000 µg/mL | –
O=Cc1cccs1 [2-THIOPHENENECARBOXALDEHYDE] | 105 µg/mL (≈ 936 µM) | 14.1 µg/mL (≈ 126 µM) | 100%
N#Cc1cccs1 [2-THIOPHENECARBONITRILE] | > 100 µg/mL | > 100 µg/mL | –
N#Cc1c[nH]c2ccccc12 | > 250 µg/mL | 68.9 µg/mL (≈ 485 µM) | –
O=Cc1c[nH]c2ccccc12 [3-FORMYLINDOLE] | > 250 µg/mL | 301 µg/mL (≈ 2070 µM) | –
O/N=C/c1cccs1 [2-THIOPHENECARBOXALDEHYDE OXIME] | > 250 µg/mL | > 250 µg/mL | –
N#Cc1ccc(C=O)s1 | > 250 µg/mL | > 250 µg/mL | –
O=Cc1ccc[nH]1 | > 1000 µg/mL | 392 µg/mL (≈ 4120 µM) | –
O=Cc1ccc(C=O)s1 [2,5-THIOPHENENEDICARBOXALDEHYDE] | 1.2 µg/mL (≈ 8.56 µM) | 1.13 µg/mL (≈ 8.06 µM) | –
N#Cc1ccc(C#N)s1 [2,5-THIOPHENEDINITRILE] | > 250 µg/mL | > 250 µg/mL | –
O=Cc1ccccn1 [2-PYRIDINECARBOXALDEHYDE] | 25 µg/mL (≈ 233 µM) | 3.6 µg/mL (≈ 33.6 µM) | 100%
O=C1CCCN1 [2-PYRROLIDONE] | > 250 µg/mL | > 250 µg/mL | –
O=Cc1cccnc1 [NICOTINALDEHYDE] | > 250 µg/mL | > 10 µg/mL | –
